# PAX8 inh HTS: inhibitors of PAX8 transcriptional activity in RMG-I cells. inhibition, % at 12.6 µM. AID 652154. RMG-I TPO-luciferase reporter, SteadyGlo, 24 h. actives 1.2% (n = 360,000);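 active = mean replicate inhibition at least 60% with every replicate also reaching 60%; inconclusive = only one of the two criteria is met; inactive = mean below 60% and not all replicates reaching 60%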;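 note: luciferase light reporting Pax8 driven TPO promoter activity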
# RAD54 inh: inhibitors of human RAD54 branch migration; Q92698; RAD54 Holliday junction branch migration, FAM/BHQ fluorescence; inhibition, % at 10.4 µM; actives 0.14% (n = 360,000); AID 602329;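 active = mean normalized replicate activity at least 40 and at least half of replicates scoring 40 or more; inconclusive = only one of the two criteria met; inactive = mean below 40 and under half of replicates reaching 40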;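 note: inhibitors cause a drop in the FAM fluorescence signal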
# RAD52 inh: RAD52 (human) annealing inhibition; P43351; inhibition, % at 18.7 µM; actives 0.46% (n = 360,000); recombinant RAD52 DNA annealing, FRET fluorescence; AID 651710;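 active = every replicate showing at least 50% inhibition; inconclusive = mean inhibition at least 50% but not in every replicate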
# Target sequence (P43351 whole entry, looked up): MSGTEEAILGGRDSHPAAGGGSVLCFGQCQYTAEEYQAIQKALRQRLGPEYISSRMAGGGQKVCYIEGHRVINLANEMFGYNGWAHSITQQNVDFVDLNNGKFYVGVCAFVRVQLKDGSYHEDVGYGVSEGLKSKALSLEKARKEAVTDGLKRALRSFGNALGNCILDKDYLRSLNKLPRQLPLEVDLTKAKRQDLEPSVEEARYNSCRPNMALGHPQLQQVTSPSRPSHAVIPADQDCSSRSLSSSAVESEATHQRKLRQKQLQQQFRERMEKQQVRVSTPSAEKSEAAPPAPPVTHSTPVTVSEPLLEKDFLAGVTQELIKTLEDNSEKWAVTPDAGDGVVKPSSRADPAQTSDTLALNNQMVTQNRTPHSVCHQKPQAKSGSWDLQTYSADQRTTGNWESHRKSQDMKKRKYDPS
# FN deposition inh: fibronectin deposition inhibition; inhibition, % at 12.6 µM; AH1F fibroblasts, Alexa488-fibronectin deposition fluorescence, overnight; actives 0.086% (n = 350,000); AID 743247;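 active = mean inhibition across replicates of 30% or more, regardless of how many single replicates reach that level; inconclusive = mean under 30% yet at least half of replicates reach 30%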
#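 Assay system: AH1F fibroblasts / Quantity: 10000 cells per well / Medium: DMEM plus 2% serum, read in PBS / Reagent: labelled fibronectin 24 nM / Dosing: single dose, pinned / Times: 1 h cell attachment, overnight exposure to compound and label / Signal: fluorescence, ex 485 nm, em 525 nm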
# RAD52 DNA ctr: counter-screen for RAD52 inhibitors: DNA binding compounds; shares compounds with RAD52 inh; Salmon sperm DNA/acridine orange FP displacement; AC50, µM; actives 8% (n = 1,000); AID 652128;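 active = fitted half-maximal concentration for signal loss at or below twice the highest dose tested, in every separate run, actives reach about 64 µM in these data; inconclusive = runs disagree, or flat partial signal loss, or poor fit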
# Hits are given with their value; i = inactive; ? = inconclusive; nt = not tested or not shown. Hits are enriched below; roughly 1.3% of the tested compounds scored in any of these assays.
SMILES,PAX8 inh HTS,RAD54 inh,RAD52 inh,FN deposition inh,RAD52 DNA ctr
Oc1ccc2c3c1OC1c4[nH]c5ccccc5c4C[C@@]4(O)C(C2)N(CC2CC2)CC[C@]314 (stereo partly drawn),nt,i,i,nt,nt
CCCCn1c(O)c(C(C)=Nc2ccc3c(c2)CCC3)c(=O)[nH]c1=O,i,i,i,i,nt
COc1cc2c3cc1Oc1cc(ccc1O)C[C@@H]1c4c(cc(OC)c(O)c4Oc4cccc(c4)C[C@@H]3N(C)CC2)CC[N+]1(C)C,i,i,70,i,i
Oc1ccc2c3c1O[C@H]1c4[nH]c5c(c4CC4(O)C(C2)N(CC2CC2)CCC314)CC1(O)[C@H]2Cc3ccc(O)c4c3[C@@]1(CCN2CC1CC1)C5O4 (stereo partly drawn),nt,nt,83,nt,i
Cc1cccc(N2C(=O)NC(=O)/C(=C\c3cc(C)n(-c4sc5c(c4C#N)CCCC5)c3C)C2=O)c1C,i,nt,nt,i,nt
COC(=O)C1=C(c2ccc(OC)c(OC)c2)C[C@@H]2CC[C@H]1N2C(=O)NCCNC(C)=O,i,i,i,i,nt
CNC(=O)Oc1cc2c(cc1C(C)(C)C)CCC2,i,i,i,i,nt
COc1cc2c3c(c1OC)Oc1ccc(cc1)C[C@H]1c4c(cc(OC)c(OC)c4Oc4ccc(cc4)C[C@@H]3N(C)CC2)CCN1C,i,i,i,i,nt
C[C@]1(O)CCC2C3CC[C@H]4C[C@@H](OC(=O)[C@@H](N)CCCCN)CC[C@]4(C)C3CC[C@@]21C (stereo partly drawn),nt,60,88,i,i
COc1cc2c3cc1Oc1c(OC)c(OC)cc4c1[C@H](Cc1ccc(cc1)Oc1cc(ccc1O)C[C@H]3N(C)CC2)N(C)CC4,i,i,58,i,i
CCOC(=O)CNC(=O)N1Cc2ccccc2-n2nncc2C1,i,i,i,nt,nt
CCN1CCN(c2ccc(N)cc2C)CC1,i,nt,100,i,47µM
COc1cc2c(cc1O)[C@@H]1Cc3ccc(OC)c(O)c3CN1CC2,i,i,i,i,nt
C[C@]1(O)CCC2C3CC[C@@H]4CC(=O)CC[C@]4(C)C3CC[C@@]21C (stereo partly drawn),i,nt,i,i,nt
CC(C)NS(=O)(=O)c1ccc(OCC(=O)N2CCN(Cc3ccccc3)CC2)c(Cl)c1,nt,i,nt,nt,nt
NCC(O)c1cc(O)c(O)cc1F (stereo not drawn),i,i,92,i,i
ClCCN1CCN(c2ccnc3cc(Cl)ccc23)CC1,i,i,68,i,i
O=c1[nH]c2cc(Cl)ccc2n1C1CCN(Cc2ccc(-c3nc4ccccc4nc3-c3ccccc3)cc2)CC1,i,nt,i,i,nt
Cc1ccc2nc(-c3ccc(CN4CCC(n5c(=O)[nH]c6cc(Cl)ccc65)CC4)cc3)c(-c3ccccc3)nc2c1,i,nt,i,i,nt
CCN1CCN(c2ccc(N)cc2)CC1,i,nt,90,i,53µM
C=C1[C@@H](OC(C)=O)[C@]23C[C@@H]1[C@@H](OC(C)=O)CC2[C@]12C4C[C@H]3[C@H]1N(CC)C[C@]4(C)CC[C@@H]2O (stereo partly drawn),nt,i,78,nt,i
CCCCCCCCCCCCCCCC[N+](C)(C)C,93,i,80,i,?
COc1cc2c3cc1Oc1cc(ccc1O)C[C@@H]1c4c(cc(OC)c(O)c4Oc4ccc(cc4)C[C@H]3N(C)CC2)CCN1C,i,i,52,i,i
Fc1ccccc1CNC1CN2CCC1CC2 (stereo not drawn),i,nt,i,i,nt
Ic1ccccc1CN[C@@H]1C2CCN(CC2)[C@@H]1C(c1ccccc1)c1ccccc1,i,i,62,i,i
CCOC(=O)C(NC(C)=O)C(OC(C)=O)c1cccc(N(CCCl)CCCl)c1 (stereo not drawn),nt,i,nt,nt,nt
O=c1[nH]c2ccccc2n1C1CCN(Cc2ccc(-c3[nH]c4cc5ncnc5cc4nc3-c3ccccc3)cc2)CC1,72,nt,54,i,i
